Assays:
Format in all cases: functional, cell-based
K562 [1] = experiment: In vitro inhibitory activity against human leukemia K562IU cell line
In short: (§1)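 Cells kept in 10% FBS medium, RPMI 1640 for K562/K562IU and MEM alpha for HT-29/MCF-7; adherent lines trypsinized to single-cell suspension. Log-phase cells seeded at about 50 000 cells/mL, acclimatized 24 h, then exposed to compound dilutions (up to 100 μM) in triplicate for 48 h at 37 °C, 5% CO2. MTS/PMS tetrazolium reduction 3 h, A490; IC50 = concentration giving 50% growth inhibition.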

MCF7 = experiment: In vitro inhibitory activity against human breast carcinoma MCF-7 cell line; in short: as §1
HT-29 = experiment: In vitro inhibitory activity against human colon carcinoma HT-29 cell line; in short: as §1
K562 [2] = experiment: In vitro inhibitory activity against human myelogenous leukemia K562 cell line; in short: as §1

SMILES | IC50 (K562 [1]) | IC50 (MCF7) | IC50 (HT-29) | IC50 (K562 [2])
CNc1ncnc2c1ncn2C1O[C@H](CO)[C@@H](O)[C@@]1(C)O (stereo partly drawn) | > 100 µM | > 100 µM | > 100 µM | > 100 µM
C[C@]1(O)C(O)[C@H](n2cnc3c(N)ncnc32)O[C@@H]1CO (single isomer, unassigned) | 38.3 µM | 17.5 µM | 23.2 µM | 18.2 µM
C[C@@]1(n2cnc3c(N)ncnc32)O[C@H](CO)[C@@H](O)C1O (single isomer, unassigned) | > 100 µM | > 100 µM | > 100 µM | 53 µM
C[C@]1(O)C(n2cnc3c(NC4CC4)ncnc32)O[C@H](CO)[C@H]1O (stereo partly drawn) | > 100 µM | > 100 µM | > 100 µM | > 100 µM
CNc1ncnc2c1ncn2[C@@H]1O[C@H](CO)[C@@H](O)C1O (single isomer, unassigned) | > 100 µM | > 100 µM | > 100 µM | > 100 µM
C[C@@]1(O)[C@H](O)[C@@H](CO)O[C@H]1n1cnc2c(N)ncnc21 | > 100 µM | > 100 µM | > 100 µM | 16 µM

Further lines, results first:

IC50 (K562 [1]) | IC50 (MCF7) | IC50 (HT-29) | IC50 (K562 [2]) | SMILES
93.8 µM | 68.1 µM | 74.3 µM | 43.9 µM | CNc1ncnc2c1ncn2C1O[C@H](CO)[C@@](C)(O)C1O (single isomer, unassigned)
> 100 µM | > 100 µM | > 100 µM | > 100 µM | C[C@]1(O)C(n2cnc3c(N)nc(Cl)nc32)O[C@H](CO)[C@H]1O (stereo partly drawn)
19.5 µM | 72.6 µM | 85.6 µM | 15.4 µM | Nc1nc(Cl)nc2c1ncn2[C@@H]1O[C@H](CO)[C@@H](O)C1O (single isomer, unassigned)
> 100 µM | > 100 µM | > 100 µM | > 100 µM | C[C@]1(O)C(O)C(n2cnc3c(N)nc(Cl)nc32)O[C@@H]1CO (single isomer, unassigned)
> 100 µM | > 100 µM | > 100 µM | 73 µM | C[C@]1(O)C(O)C(n2cnc3c(NC4CC4)ncnc32)O[C@@H]1CO (single isomer, unassigned)
> 100 µM | 93.4 µM | > 100 µM | > 100 µM | OC[C@H]1O[C@@H](n2cnc3c(NC4CC4)ncnc32)C(O)[C@@H]1O (single isomer, unassigned)

Reference: ChEMBL document CHEMBL1140342, “Antitumor activity of C-methyl-beta-D-ribofuranosyladenine nucleoside ribonucleotide reductase inhibitors” (J Med Chem, 2005)
